{"source": "paper PMC4878416", "about": "(Diabetes, 2016)", "key": {"human β-cells [1]": {"tested_on": "human β-cells", "assay": "EdU incorporation proliferation assay in dissociated human islet cells", "assay_type": "cell-based", "outline": "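Human islets dissociated in Accutase (5,000 IEQ/mL, 37°C, 20 min), resuspended in CMRL complete medium and seeded at ~30,000 (96-well) or ~15,000 (384-well) cells per well. EdU was present throughout the 6-day treatment, including FK506 cotreatment. Cells were fixed (3% PFA), permeabilised (0.2% Triton X-100) and stained for C-peptide and DAPI. EdU+ β-cells were scored by automated imaging and manually; 4 wells, 9 fields each; mean ± SD; two-tailed t test vs DMSO.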"}, "DYRK1B": {"biological_target": "DYRK1B (Homo sapiens, UniProt Q9Y463)", "sequence (Q9Y463 whole entry)": "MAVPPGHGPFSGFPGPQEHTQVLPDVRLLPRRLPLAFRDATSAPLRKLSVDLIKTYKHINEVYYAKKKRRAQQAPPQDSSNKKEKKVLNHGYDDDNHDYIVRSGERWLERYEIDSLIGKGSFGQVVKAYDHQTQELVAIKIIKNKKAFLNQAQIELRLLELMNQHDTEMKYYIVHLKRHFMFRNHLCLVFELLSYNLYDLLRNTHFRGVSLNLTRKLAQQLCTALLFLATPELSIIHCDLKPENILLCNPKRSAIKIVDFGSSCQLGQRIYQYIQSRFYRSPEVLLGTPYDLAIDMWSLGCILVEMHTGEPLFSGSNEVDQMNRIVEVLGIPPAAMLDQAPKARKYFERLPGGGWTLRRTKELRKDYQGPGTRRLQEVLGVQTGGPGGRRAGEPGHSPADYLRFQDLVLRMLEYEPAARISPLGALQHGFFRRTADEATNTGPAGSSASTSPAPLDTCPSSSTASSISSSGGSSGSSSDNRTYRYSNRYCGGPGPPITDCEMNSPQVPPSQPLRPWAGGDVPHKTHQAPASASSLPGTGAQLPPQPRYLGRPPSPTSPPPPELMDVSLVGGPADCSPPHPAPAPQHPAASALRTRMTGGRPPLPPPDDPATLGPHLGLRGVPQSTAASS", "assay": "Human kinome profiling, DYRK1B", "assay_type": "biochemical", "outline": "(§1)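 Human kinases profiled by commercial providers under their standard protocols; ATP within 15 μmol/L of the apparent KM for each enzyme.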"}, "DYRK3": {"biological_target": "T1, DYRK3 (Homo sapiens, UniProt O43781)", "T1 sequence (O43781 1-588)": "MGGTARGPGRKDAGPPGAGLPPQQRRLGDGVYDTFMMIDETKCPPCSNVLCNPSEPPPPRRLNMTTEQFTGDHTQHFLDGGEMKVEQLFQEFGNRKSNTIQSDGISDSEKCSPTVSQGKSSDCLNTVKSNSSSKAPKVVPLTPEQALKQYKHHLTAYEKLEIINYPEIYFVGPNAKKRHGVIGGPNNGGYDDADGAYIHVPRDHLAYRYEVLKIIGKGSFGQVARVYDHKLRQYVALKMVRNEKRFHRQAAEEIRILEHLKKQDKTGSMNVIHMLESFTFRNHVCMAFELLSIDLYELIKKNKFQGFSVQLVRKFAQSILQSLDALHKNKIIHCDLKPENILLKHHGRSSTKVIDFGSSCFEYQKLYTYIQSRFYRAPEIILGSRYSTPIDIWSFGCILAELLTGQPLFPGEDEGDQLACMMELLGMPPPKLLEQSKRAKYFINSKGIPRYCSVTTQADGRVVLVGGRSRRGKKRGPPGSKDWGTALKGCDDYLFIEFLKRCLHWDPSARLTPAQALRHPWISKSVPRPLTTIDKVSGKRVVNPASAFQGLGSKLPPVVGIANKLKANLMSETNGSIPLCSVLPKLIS", "assay": "Human kinome profiling, DYRK3", "assay_type": "biochemical", "outline": "as §1"}, "DYRK4": {"biological_target": "T2, DYRK4 (Homo sapiens, UniProt Q9NR20)", "T2 sequence (Q9NR20 1-520)": "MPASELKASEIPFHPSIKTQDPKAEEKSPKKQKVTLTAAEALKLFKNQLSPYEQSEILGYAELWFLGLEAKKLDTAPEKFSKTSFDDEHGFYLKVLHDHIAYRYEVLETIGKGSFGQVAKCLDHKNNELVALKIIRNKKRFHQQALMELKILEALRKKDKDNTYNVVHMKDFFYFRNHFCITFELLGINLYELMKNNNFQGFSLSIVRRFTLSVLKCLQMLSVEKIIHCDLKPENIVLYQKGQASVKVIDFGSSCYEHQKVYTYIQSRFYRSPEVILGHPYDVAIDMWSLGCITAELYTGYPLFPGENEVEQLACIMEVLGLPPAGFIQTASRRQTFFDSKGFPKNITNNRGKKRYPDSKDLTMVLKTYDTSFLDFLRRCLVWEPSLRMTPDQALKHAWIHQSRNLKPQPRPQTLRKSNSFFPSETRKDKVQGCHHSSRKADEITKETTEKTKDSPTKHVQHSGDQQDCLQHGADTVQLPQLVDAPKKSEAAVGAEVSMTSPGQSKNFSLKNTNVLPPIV", "assay": "Human kinome profiling, DYRK4", "assay_type": "biochemical", "outline": "as §1"}, "CLK1": {"biological_target": "CLK1 (Homo sapiens, UniProt P49759)", "sequence (P49759 whole entry)": "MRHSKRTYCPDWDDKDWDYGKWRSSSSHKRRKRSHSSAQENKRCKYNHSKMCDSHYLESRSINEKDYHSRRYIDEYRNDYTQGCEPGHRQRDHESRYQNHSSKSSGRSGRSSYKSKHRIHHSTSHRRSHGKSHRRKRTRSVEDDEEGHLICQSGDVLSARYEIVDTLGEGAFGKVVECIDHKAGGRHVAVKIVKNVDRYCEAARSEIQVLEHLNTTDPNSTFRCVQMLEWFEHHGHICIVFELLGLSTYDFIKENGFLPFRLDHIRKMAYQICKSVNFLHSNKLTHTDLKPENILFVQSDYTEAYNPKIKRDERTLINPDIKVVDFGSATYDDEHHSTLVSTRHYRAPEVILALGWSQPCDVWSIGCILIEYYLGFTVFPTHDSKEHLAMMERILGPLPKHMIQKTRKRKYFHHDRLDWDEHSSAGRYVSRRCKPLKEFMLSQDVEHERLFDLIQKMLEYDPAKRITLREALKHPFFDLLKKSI", "assay": "Human kinome profiling, CLK1", "assay_type": "biochemical", "outline": "as §1"}, "CLK2": {"biological_target": "CLK2 (Homo sapiens, UniProt P49760)", "sequence (P49760 whole entry)": "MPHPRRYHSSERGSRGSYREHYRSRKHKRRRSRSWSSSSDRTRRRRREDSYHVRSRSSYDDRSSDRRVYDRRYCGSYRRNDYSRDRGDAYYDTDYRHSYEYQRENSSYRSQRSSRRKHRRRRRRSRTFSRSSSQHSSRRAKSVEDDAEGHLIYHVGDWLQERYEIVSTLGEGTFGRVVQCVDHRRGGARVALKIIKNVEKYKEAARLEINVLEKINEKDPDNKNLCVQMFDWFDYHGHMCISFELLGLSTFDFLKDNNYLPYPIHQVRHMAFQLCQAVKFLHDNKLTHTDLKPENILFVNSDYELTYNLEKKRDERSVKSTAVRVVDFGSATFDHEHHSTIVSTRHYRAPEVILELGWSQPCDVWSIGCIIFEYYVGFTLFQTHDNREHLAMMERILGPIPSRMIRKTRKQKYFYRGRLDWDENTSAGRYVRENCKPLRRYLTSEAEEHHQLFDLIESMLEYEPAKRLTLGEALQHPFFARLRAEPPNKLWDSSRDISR", "assay": "Human kinome profiling, CLK2", "assay_type": "biochemical", "outline": "as §1"}, "[2]": {"tested_on": "p27KIP phosphorylation (S10)", "assay": "Western blot of p27KIP phosphorylation", "assay_type": "cell-based, rat", "settings": "INS-1E cells, 24 or 48 h, 10 μmol/L harmine or 0.5 μmol/L 5-IT", "outline": "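Cells were treated after overnight attachment and lysed in RIPA buffer. Western blots were probed for p27KIP S10 phosphorylation, with actin as loading control.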"}, "intact human islets": {"tested_on": "intact human islets", "assay_type": "cell-based", "settings": "intact islets of three donors, 1 μmol/L, 6 days", "outline": "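Intact islets from three donors received DMSO or 1 μmol/L test compound for 6 days, and expression was averaged geometrically. Fold changes were regressed by five-dimensional least squares against published expression data from sorted α, β, acinar, large-duct, small-duct and uncharacterised islet cells to estimate cell-mass changes. Significance was assessed by randomising the assignment of sorted replicate samples to cell types.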"}, "human β-cells [3]": {"tested_on": "human β-cells", "assay_type": "in vivo", "settings": "0.25 mg/kg/BW i.p. twice a week for 3 weeks, vs vehicle", "outline": "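NSG mice (male, 8–10 weeks old) were grafted with 1,000 IEQ of human islets under the kidney capsule. From 1 week post-graft they received test compound (0.25 mg/kg i.p., 50% DMSO) or vehicle twice weekly for 3 weeks, followed by BrdU 100 mg/kg i.p. for 3 days and sacrifice at 6 h. Graft sections were co-stained for insulin or PDX-1 with BrdU, Ki67 or pHH3. 1,000–2,000 β-cells were counted per animal; n = 3–4; mean ± SEM; unpaired t test.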"}, "[4]": {"tested_on": "endogenous NSG pancreatic islets β-cells", "assay": "β-cell proliferation in endogenous pancreatic islets of NSG mice", "assay_type": "in vivo, mouse", "settings": "0.25 mg/kg/BW i.p. twice a week for 3 weeks, vs nontreated or sham-operated mice", "outline": "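Pancreata came from human islet-grafted NSG mice dosed i.p. with test compound (0.25 mg/kg, 50% DMSO) or vehicle twice weekly for 3 weeks. Mice then received BrdU 100 mg/kg i.p. for 3 days and were killed 6 h after the final injection. Sections were stained for insulin, BrdU and DAPI, and BrdU+ β-cells were quantified; n = 4; mean ± SEM; unpaired t test.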"}, "[5]": {"tested_on": "α-cells of human islet grafts", "assay": "α-cell proliferation in human islets grafted under the mouse kidney capsule", "assay_type": "in vivo", "settings": "0.25 mg/kg/BW i.p. twice a week for 3 weeks"}, "[6]": {"tested_on": "α-cells of endogenous mouse pancreas", "assay": "α-cell proliferation in endogenous mouse pancreas", "assay_type": "in vivo", "settings": "0.25 mg/kg/BW i.p. twice a week for 3 weeks"}, "primary rat neurons": {"tested_on": "primary rat neurons", "assay": "Proliferation of primary rat neurons in culture", "assay_type": "cell-based"}, "[7]": {"tested_on": "human islet cells (all cell types)", "assay": "Proliferation of other cell types in the heterogeneous human islet cell culture", "assay_type": "cell-based"}}, "data": [{"smiles": "Nc1ncnc2c1c(I)cn2[C@@H]1O[C@H](CO)[C@@H](O)[C@H]1O", "note": "[5-IT, 5-iodotubercidin]", "values": [{"measurement": "increase in β-cell proliferation in pair-matched islets", "setting": "human β-cells [1]; 6-day treatment, islets pair-matched to the WS-3 test", "result": 20, "unit": "fold"}, {"measurement": "concentration of maximal effect on β-cell proliferation", "setting": "human β-cells [1]; 6 days of treatment", "result": 1, "unit": "µmol/L"}, {"measurement": "increase in β-cell proliferation (EdU incorporation)", "setting": "human β-cells [1]; 6 days of treatment, dissociated human islet cells, maximal effect", "result": "10- to 12 fold"}, {"measurement": "remaining activity DYRK1B", "setting": "DYRK1B; 100 nmol/L", "result": "< 10", "unit": "%"}, {"measurement": "IC50", "setting": "DYRK1B; read-out: IC50 DYRK1B, ATP within 15 μmol/L of apparent KM", "result": 10, "unit": "nM"}, {"measurement": "remaining activity DYRK3", "setting": "DYRK3; 100 nmol/L", "result": "< 10", "unit": "%"}, {"measurement": "IC50", "setting": "DYRK3; read-out: IC50 DYRK3, ATP within 15 μmol/L of apparent KM", "result": 3, "unit": "nM"}, {"measurement": "remaining activity DYRK4", "setting": "DYRK4; 100 nmol/L", "result": "< 10", "unit": "%"}, {"measurement": "IC50", "setting": "DYRK4; read-out: IC50 DYRK4, ATP within 15 μmol/L of apparent KM", "result": 129, "unit": "nM"}, {"measurement": "remaining activity CLK1", "setting": "CLK1; 100 nmol/L", "result": "< 10", "unit": "%"}, {"measurement": "IC50", "setting": "CLK1; read-out: IC50 CLK1, ATP within 15 μmol/L of apparent KM", "result": 36, "unit": "nM"}, {"measurement": "remaining activity CLK2", "setting": "CLK2; 100 nmol/L", "result": "< 10", "unit": "%"}, {"measurement": "IC50", "setting": "CLK2; read-out: IC50 CLK2, ATP within 15 μmol/L of apparent KM", "result": 10, "unit": "nM"}, {"measurement": "p27KIP phosphorylation", "setting": "[2]", "result": "decrease"}, {"measurement": "increase in α-cell mass predicted by gene expression results", "setting": "intact human islets; 95% CI 4.6–7.5", "result": 6.1, "unit": "%"}, {"measurement": "β-cell mass increase that could account for gene expression changes", "setting": "intact human islets; 95% CI 5.8–9.2", "result": 7.5, "unit": "%"}, {"measurement": "increase in BrdU incorporation in β-cells of human islet grafts", "setting": "human β-cells [3]; P < 0.01", "result": "approximately fivefold"}, {"measurement": "increase in Ki67 staining of β-cells of human islet grafts", "setting": "human β-cells [3]; P < 0.05", "result": "approximately sixfold"}, {"measurement": "increase in PDX1/BrdU double-positive cells in human islet grafts", "setting": "human β-cells [3]; P < 0.05", "result": "approximately fourfold"}, {"measurement": "increase in PDX1/Ki67 double-positive cells in human islet grafts", "setting": "human β-cells [3]; P < 0.05", "result": "approximately sixfold"}, {"measurement": "increase in pHH3 immunostaining of β-cells of human islet grafts", "setting": "human β-cells [3]; P < 0.05", "result": "~10", "unit": "fold"}, {"measurement": "increase in BrdU+ β-cells in endogenous NSG pancreatic islets", "setting": "[4]", "result": "~2.5", "unit": "fold"}, {"measurement": "α-cell proliferation in human islet grafts, treated vs nontreated", "setting": "[5]", "result": "no significant alterations"}, {"measurement": "α-cell proliferation in endogenous mouse pancreas, treated vs nontreated", "setting": "[6]", "result": "no significant alterations"}, {"measurement": "effect on primary rat neurons in culture", "setting": "primary rat neurons", "result": "no effect"}, {"measurement": "proliferation of all cell types in the heterogeneous culture system", "setting": "[7]", "result": "did not induce proliferation of all cell types"}]}]}
